Sequences and labels used below:
B1: tRNA (parent)
chain: GUUCCGUUGGCGUAAUGGUAACGCGUCUCCCUCCUAAGGAGAAGACUGCGGGUUCGAGUCCCGUACGGAACG

38 variants from the RNAGym collection of RNA variant scans (doi:10.1126/science.aae0568) can be followed below.

Fewer inactive variants are shown than the library holds.

In this data set the parent is B1. In words: yeast fitness relative to wild type (ratio to wild type); higher = fitter; tRNA-Arg(CCU), competitive growth, 37 C, YPD. The method, boiled down:
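For this measurement, the tRNA-Arg(CCU) gene was varied by chemical synthesis at a 3% per-site mutation rate across 69 sites, and each variant was placed at the native genomic locus in Saccharomyces cerevisiae. The pooled strains went through a 24-hour competition in YPD at 37°C in six parallel replicates, with amplicons from start and end populations read by 100-nucleotide paired-end sequencing. Darwinian fitness relative to wild type followed from the change in each genotype's frequency. Genotypes needed ≥ 100 starting reads, and estimates < 0.5 were set to 0.5.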
Take GUUCCGUUGGCGUAAUGCUAACGCGUCUCCCUCCUAAGGAGAAGCCUGCGGGUUCGAGUCCCGUCCGGAACG: the yeast fitness was found to be 0.598.

As for GUUCCGUUGGCGUUAUGGUAACGCGUCUUCCUCCUAUGGAGAAGACUGCGGGUUCGAGUCCCGUAUGGAACG, the yeast fitness is no more than 0.5.

On to GUUCCGUAGGCGUAAUGGUAACGCGUCUCCCUCUUAAGGAGAAGACUGCGGGUUUGAGUCCCGUAAGGAACG, for which the yeast fitness is no more than 0.5.

Consider GUUCCGUUGGCGUAAUGGAAACGAGUCUCCCUCCUAAGGAGAAGACUGCGGGUUCGAGUCCCGUACGGAACG, for which the yeast fitness is 0.598.

GUUCCGUUGGCGUAAUGGUAACGCGUCUCCCUCCUAAGGAGAAGACUGCGGGUUCGAGUCCCGUCCGAAACG: the yeast fitness is 0.767.

As to GUUCCGUUGGCAUAAUGGUAACGCGUUUCCCUCCUCAGGAGUAGAUUGCGGGUUCGAGUCCCGUACGGAACG, the yeast fitness was no more than 0.5.

GUUCCGUUGGCGUAAUAGUAGCGCGCCUCCCUCCUAAGGAGAAGACUGCGGGUUCGAGUCCCGUAAGGAACG: the yeast fitness was no more than 0.5.

Consider GUUCCGUUGGCGUAAUGGUAACGCGUCUCCCUCCUAAGGAGAAGACUGCGGGUUCGAGUCCCGUUGGCAACG, for which the yeast fitness is no more than 0.5.

On to GUUCCGUUGGCGUAAUGGUAACGCGUCUCCCUCAUAAGGAGAAGCCUGCGGGUUCGAGUCCCGUACGGACCG, for which the yeast fitness was 0.701.

Regarding GUUCCGUUGGUGUAAUGGUAUCGCGUAUCCCUCAUUAGGAGAAGACCGCGGGUUCGAGUCCCGUACGGAACG, the yeast fitness is no more than 0.5.

Regarding GUUCCGUUGGCGUAAUGGUAACGCGUUUCCCUCCUACGGAGAAGACUGCGGGUUCGAGUGCCGUGCGGAACG, the yeast fitness was no more than 0.5.

GUCCCGUUGGCGUAAUGGUAACGCGUCUCCCUCCUAAGGAGAAGAAUGCAGGUUCGAGUCCCGUACGGAACG: the yeast fitness was 0.731.

On to GUUCCGUUGGCGUAAUGAUAACGCGUCUCGCUCCUAAGGAGAAGACUGCGGGUUCGAGUCCCGUACGGAACG, for which the yeast fitness is no more than 0.5.

On to GUUCCGUUGGCGUAAUGGUAACGCGUUUCCCUCCUAAGGAGAAGACUGCGGGUUUGAGUUCCGUACGGAUCG, for which the yeast fitness was no more than 0.5.

For the variant GUUCCGUUGGCGUAAUGGUUACACGUCUCCCUCCUUAGGAGAAGACUGCGGGUUCGAGUCCCGUACGGAACG, the yeast fitness turned out to be 0.515.

As for GUUCCGUUGGUGUAAUGGUAACGCGUCUCCCUCCUAAGGAGAAGAGUGUGGGUUCGAGUCCCGUACGGAACG, the yeast fitness was 0.825.

For GUUCCGUUGGCGUAAUGGUAACGCGUCUCCCUCUUAAGGAGAAGACUGCGGGUUCGAGUCGCGUCGGGAACG, the yeast fitness is no more than 0.5.

Regarding GUUACGUUGGCGUUAUGGUAACGCGUCUUCCUCCUAAGGAGAAGACUGCGGGUUCGAGUCCCGUACGAAACG, the yeast fitness was no more than 0.5.

Regarding GUGCCGUUGGCGUAAUGGUAACGCGUCUCCCUCCUAAGGAGAGGACUGCGGGUUCGAGUCCCGUUCGGAACG, the yeast fitness came to 0.701.

GUUCCGUUGGCGUAAUGGUAACGCGUCUCCCUCCUGAGGAGAAGACUGCGGGUACGAGUCCCGUACGGAACG: the yeast fitness is 0.691.

In the case of GUUCCGUUGGCGUAAUGGUAACGCGUAUCCCUCCUAAGGAGAAGACUGAGGGUUCCAGUCCCGUGCGGAACG, the yeast fitness is no more than 0.5.

Regarding GUUCCGUAGGCGUAAUGCUAACGAGUCUCCCCCCUAAGGAGAAGACUGCGGGUUCGAGUCCCGCGCGGAACG, the yeast fitness is no more than 0.5.

For GUUUCGUUGGCGUAAUGGUAACGAGUCUCCCUCCUAAGGAGAGGACUGCGGGUUCGAGUCCCCUACGGAACG, the yeast fitness was no more than 0.5.

Turning to GUUCCGUUGGCGUAAUGGUAGCGCGUAUCCCUCCUAUGGAGAAGACUGCGGGUUCGAGUCCCCUACGGAACG, the yeast fitness is no more than 0.5.

Take GUUCCAUUGGCGUAAUGGGAACGCGUCUCCCUUUUAAGGAGAAGACUGCGGGUUCGAGUCCCGUACGGAACG: the yeast fitness was no more than 0.5.

On to GUUCCGUUGGCGUAAUGGUAACGCGUCUCCCUCCUAAGGAGAAGACGGCGGGUUCGAGUACCGUACGGAACG, for which the yeast fitness is no more than 0.5.

Consider GUUCUGUUGGCGUAAUGGUAAGGCGUCUCCCUCCUAAGGGGAAGACUGCGGGUUCGAGUCCCGUACGGAACG, for which the yeast fitness is 0.741.

For the variant GUUCCGUUGGCGUAAUGGUAACGGGUCUCCUUGCUAAGGAGAAGACUGCGGGUUCGAGUCCCGUACGGAACG, the yeast fitness is no more than 0.5.

Take GUUCCAUUGGCGUACUGGUAAUGCGUCUCCCUGCUAAGGAGAAGACUGCGGGUUCGAGUCCACUACGGAACG: the yeast fitness came out at 0.753.

With GUUCGGUUGGCGUAAUGGUAACGCGUCUCCCUCCUAAGGAGAAGACUGGGAGUUCGAGUCCCGUACGGAACG, the yeast fitness was no more than 0.5.

In the case of GUUCCGUUGGCGUAAUGGUAACGCGUCUCCCUCCUAACGAGAAGACUGCGGGUUCGAGUCCCGAAUGGAACG, the yeast fitness is no more than 0.5.

For the variant GUUCCGUUGGCGUAAUGGUAACGCGUCUCCCUCCUAAGGAGUAGACUGCGGAUUCGAGUCCCGUACGGAACG, the yeast fitness stood at 0.808.

Turning to GUUCGGUUGGCGUAAUGGUAUCGCGUCUCCCUCCUAAGGAGAAGACUGCGGGUUCGAGUCCCGUACGGAACG, the yeast fitness came out at 0.731.

Turning to GUUCCGUUGGCGUAAUGGUAACGCGUCUCCCUCCUAAGGAGAAGACUGCGGGUUAGAGUCCGGUACAGAACG, the yeast fitness was no more than 0.5.

As to GUUCAGUUGGCGUAAUGGUAACGCGUCUCCCUCGUAAGGAGAAGAUUGCGGGUUCGAGUCCCGUACGGAUCG, the yeast fitness was no more than 0.5.

On to GUUCCGUUGGCGCAAUGGUAACGCCUCUCCCUCCUAAGGAGAAGACUGCGGGUUCGAGUCUCGUACGGAACG, for which the yeast fitness worked out at 1.14.

Regarding GUUCCGUUGGCGUAAGGCUAUCGCGUCUCCCUCCUAAGGAGAAGACUGCGGGUUCGAGUCCCGUACGGAACG, the yeast fitness was 0.59.

Regarding GUUCAGUUGGCGUAAUGGUAACGCGUCUCCCUCCUAAGGAGAAGACUGCGGGUUCGUGUCCCGUACGGAACG, the yeast fitness amounted to 0.669.
